Test results: ChEMBL document CHEMBL3576866, “Discovery of a Cyclic Boronic Acid β-Lactamase Inhibitor (RPX7009) with Utility vs Class A Serine Carbapenemases” (J Med Chem, 2015)
Values after ≈ are worked out from the molar mass of the structure shown. Active and inactive are the calls of the source. The calls are words filed in the database; no cut-off is given here.

What was measured:
[1] = test system: Klebsiella pneumoniae; experiment: Antibacterial activity against Klebsiella pneumoniae KP1088 expressing KPC3/SHV-11/TEM-1 by broth microdilution method; type: functional
[2] = test system: Klebsiella oxytoca; experiment: Antibacterial activity against Klebsiella oxytoca KX1017 expressing KPC2/OXA2/SHV30 by broth microdilution method; type: functional
[3] = test system: Klebsiella oxytoca; experiment: Antibacterial activity against Klebsiella oxytoca KX1019 expressing KPC2/OXA2 by broth microdilution method; type: functional
[4] = test system: Klebsiella pneumoniae; experiment: Antibacterial activity against Klebsiella pneumoniae KP1087 expressing KPC2/CTX-M-15/SHV-11/TEM-1 by broth microdilution method; type: functional
[5] = test system: Klebsiella pneumoniae; experiment: Antibacterial activity against Klebsiella pneumoniae KP1004 expressing KPC2/TEM1/SHV11 by broth microdilution method; type: functional
[6] = test system: Klebsiella pneumoniae; experiment: Antibacterial activity against Klebsiella pneumoniae KP1083 expressing KPC3/SHV-1/TEM-1 by broth microdilution method; type: functional
[7] = test system: Klebsiella pneumoniae; experiment: Antibacterial activity against Klebsiella pneumoniae KP1082 expressing KPC2/SHV-1 by broth microdilution method; type: functional
[8] = test system: Klebsiella pneumoniae; experiment: Antibacterial activity against Klebsiella pneumoniae KP1008 expressing KPC2 by broth microdilution method; type: functional
[9] = test system: Klebsiella pneumoniae; experiment: Antibacterial activity against Klebsiella pneumoniae KP1084 expressing KPC3/SHV-11/TEM-1 by broth microdilution method; type: functional
[10] = test system: Escherichia coli; experiment: microbe, parasite or virus in culture; settings: EC1007
[11] = test system: Enterobacter cloacae; experiment: Antibacterial activity against Enterobacter cloacae ECL1058 expressing KPC3/SHV-11/TEM-1 by broth microdilution method; type: functional
[12] = test system: Klebsiella aerogenes; experiment: microbe, parasite or virus in culture; settings: EA1028
[13] = test system: Escherichia coli; experiment: microbe, parasite or virus in culture; settings: EC1008
[14] = test system: Klebsiella pneumoniae; experiment: microbe, parasite or virus in culture; settings: KP1011
[15] = test system: Klebsiella pneumoniae; experiment: microbe, parasite or virus in culture; settings: KP1010
[16] = test system: Escherichia coli; experiment: microbe, parasite or virus in culture; settings: EC1009
[17] = test system: Klebsiella pneumoniae; experiment: microbe, parasite or virus in culture; settings: KP1005
[18] = test system: Klebsiella oxytoca; experiment: microbe, parasite or virus in culture; settings: KX1001
[19] = test system: Klebsiella pneumoniae; experiment: microbe, parasite or virus in culture; settings: KP1009
[20] = test system: Escherichia coli; experiment: microbe, parasite or virus in culture; settings: EC1011
[21] = Competitive inhibition of Escherichia coli RTEM-1
[22] = Inhibition of Escherichia coli MV1183 TEM-1 using nitrocefin as substrate preincubated for 10 mins followed by substrate addition measured for 500 secs
[23] = test system: Klebsiella pneumoniae; experiment: Antibacterial activity against Klebsiella pneumoniae KP1004 by broth microdilution method; type: functional, organism-based
[24] = target: Beta-lactamase (Klebsiella pneumoniae) (UniProt Q93LQ9); experiment: Inhibition of Klebsiella pneumoniae KP1004 KPC 2 carbapenemase assessed as minimum concentration required to reduce biapenem MIC from […] ug/ml to 1 ug/mL by broth microdilution method
Sequence of Beta-lactamase (Klebsiella pneumoniae) (Q93LQ9 as listed by the source): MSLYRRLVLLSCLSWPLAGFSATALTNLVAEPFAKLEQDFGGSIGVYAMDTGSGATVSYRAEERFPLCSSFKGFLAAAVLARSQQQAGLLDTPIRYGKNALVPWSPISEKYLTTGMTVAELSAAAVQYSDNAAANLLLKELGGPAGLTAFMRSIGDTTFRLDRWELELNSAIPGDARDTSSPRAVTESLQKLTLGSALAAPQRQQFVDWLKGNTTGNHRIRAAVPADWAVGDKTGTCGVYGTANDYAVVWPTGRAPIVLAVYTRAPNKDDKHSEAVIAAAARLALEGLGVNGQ

[25] = test system: Klebsiella pneumoniae; experiment: Antibacterial activity against Klebsiella pneumoniae KP1074 in Swiss webster neutropenic mouse lung infection model assessed as change in log10 CFU in lung at 50 mg/kg, ip administered every 2 hrs starting at 2 hrs postinfection measured after 24 hrs relative to control; type: functional
How it was run: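 Swiss Webster mice made neutropenic with cyclophosphamide and infected intratracheally under isoflurane with KP1074. […] Lungs harvested 24 h after the start of treatment, homogenized and plated for CFU.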

[26] = Inhibition of Escherichia coli recombinant P99 assessed as substrate nitrocefin degradation preincubated for 10 mins followed by substrate addition measured every 10 secs for 10 mins by spectrophotometric analysis
How it was run: (§1)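 β-Lactamases purified from overexpressing recombinant E. coli. Enzyme preincubated with inhibitor at varying concentrations for 10 min at room temperature in 50 mM Na phosphate pH 7.0, 0.1 mg/mL BSA. Then 50 μM nitrocefin (final) added and cleavage read at 490 nm every 10 s for 10 min. Ki derived by the Waley method.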

[27] = Inhibition of Escherichia coli recombinant CMY-2 assessed as substrate nitrocefin degradation preincubated for 10 mins followed by substrate addition measured every 10 secs for 10 mins by spectrophotometric analysis; how it was run: as §1
[28] = Inhibition of Escherichia coli recombinant KPC-2 assessed as substrate nitrocefin degradation preincubated for 10 mins followed by substrate addition measured every 10 secs for 10 mins by spectrophotometric analysis; how it was run: as §1
[29] = Inhibition of Escherichia coli recombinant TEM-10 assessed as substrate nitrocefin degradation preincubated for 10 mins followed by substrate addition measured every 10 secs for 10 mins by spectrophotometric analysis; how it was run: as §1
[30] = Inhibition of Escherichia coli recombinant SHV-12 assessed as substrate nitrocefin degradation preincubated for 10 mins followed by substrate addition measured every 10 secs for 10 mins by spectrophotometric analysis; how it was run: as §1
[31] = Inhibition of Escherichia coli recombinant CTX-M-15 assessed as substrate nitrocefin degradation preincubated for 10 mins followed by substrate addition measured every 10 secs for 10 mins by spectrophotometric analysis; how it was run: as §1
[32] = test system: Klebsiella pneumoniae; experiment: Antibacterial activity against Klebsiella pneumoniae KP1074 in Swiss webster neutropenic mouse lung infection model assessed as change in log10 CFU in lung at 100 mg/kg, ip administered every 2 hrs starting at 2 hrs postinfection measured after 24 hrs relative to control; type: functional
How it was run: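 Neutropenic (cyclophosphamide) Swiss Webster mice infected intratracheally under isoflurane anesthesia with K. pneumoniae KP1074. […] Lungs removed 24 h after start of treatment, homogenized and plated for bacterial counts (CFU).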

SMILES: C[C@@H](O)[C@H]1C(=O)N2C(C(=O)O)=C(S[C@@H]3CN[C@H](C(=O)Nc4cccc(C(=O)O)c4)C3)[C@H](C)[C@H]12
- MIC [1]: 16 mg/L (≈ 33.6 µM)
- MIC [2]: 16 mg/L (≈ 33.6 µM)
- MIC [3]: 16 mg/L (≈ 33.6 µM)
- MIC [4]: > 64 mg/L
- MIC [5]: 32 mg/L (≈ 67.3 µM)
- MIC [6]: 32 mg/L (≈ 67.3 µM)
- MIC [7]: 4 mg/L (≈ 8.41 µM)
- MIC [8]: 8 mg/L (≈ 16.8 µM)
- MIC [9]: > 64 mg/L
- MIC [10]: 8 mg/L (≈ 16.8 µM)
- MIC [11]: 32 mg/L (≈ 67.3 µM)

SMILES: CO/N=C(\C(=O)N[C@@H]1C(=O)N2C(C(=O)[O-])=C(C[N+]3(C)CCCC3)CS[C@H]12)c1csc(N)n1
- MIC [12]: > 64 mg/L
- MIC [13]: > 64 mg/L
- MIC [14]: 64 mg/L (≈ 133 µM)
- MIC [15]: 2 mg/L (≈ 4.16 µM)
- MIC [16]: 8 mg/L (≈ 16.6 µM)
- MIC [17]: 64 mg/L (≈ 133 µM)
- MIC [18]: 4 mg/L (≈ 8.32 µM)
- MIC [19]: > 64 mg/L
- MIC [20]: 8 mg/L (≈ 16.6 µM)

SMILES: CC(=O)NC(Cc1cccc(C(=O)O)c1)B(O)O (stereo not drawn)
- Ki [21]: 0.11 µM

SMILES: O=C(Cc1ccccc1)NC(Cc1cccc(C(=O)O)c1)B(O)O (stereo not drawn)
- Ki [22]: 0.006 µM

SMILES: CC(=O)NC(Cc1cccc(C(=O)O)c1O)B(O)O (stereo not drawn)
- Ki [22]: 0.013 µM

SMILES: CC(=O)N[C@H]1CC[C@@H](CC(=O)O)OB1O
- Activity [23]: inactive
- MEC [24]: 0.3 µg/mL

SMILES: NCCSCC(=O)N[C@H]1CC[C@@H](CC(=O)O)OB1O
- Activity [23]: inactive
- MEC [24]: 0.3 µg/mL

SMILES: N[C@H](C(=O)N[C@H]1CC[C@@H](CC(=O)O)OB1O)c1ccccc1
- Activity [23]: inactive
- MEC [24]: 0.3 µg/mL

SMILES: Nc1cc(CC(=O)N[C@H]2CC[C@@H](CC(=O)O)OB2O)ccn1
- Activity [23]: inactive
- MEC [24]: 0.04 µg/mL

SMILES: Nc1nc(CC(=O)N[C@H]2CC[C@@H](CC(=O)O)OB2O)cs1
- Activity [23]: inactive
- MEC [24]: 0.61 µg/mL

SMILES: O=C(O)C[C@@H]1CC[C@H](NC(=O)C(O)c2ccccc2)B(O)O1 (stereo partly drawn)
- Activity [23]: inactive
- MEC [24]: 0.61 µg/mL

SMILES: O=C(O)C[C@@H]1CC[C@H](NC(=O)C2CC2)B(O)O1
- Activity [23]: inactive
- MEC [24]: 0.15 µg/mL

SMILES: O=C(O)C[C@@H]1CC[C@H](NC(=O)CCc2ccccc2)B(O)O1
- Activity [23]: inactive
- MEC [24]: 0.3 µg/mL

SMILES: O=C(O)C[C@@H]1CC[C@H](NC(=O)C[C@H]2CCCCN2)B(O)O1
- Activity [23]: inactive
- MEC [24]: 0.15 µg/mL

SMILES: O=C(O)C[C@@H]1CC[C@H](NC(=O)Cc2cccc(O)c2)B(O)O1
- Activity [23]: inactive
- MEC [24]: 1.25 µg/mL

SMILES: O=C(O)C[C@@H]1CC[C@H](NC(=O)Cc2ccccc2)B(O)O1
- Activity [23]: inactive
- MEC [24]: 0.15 µg/mL

SMILES: O=C(O)C[C@@H]1CC[C@H](NC(=O)Cc2ccccc2O)B(O)O1
- Activity [23]: inactive
- MEC [24]: 0.16 µg/mL

SMILES: O=C(O)C[C@@H]1CC[C@H](NC(=O)Cc2ccccn2)B(O)O1
- Activity [23]: inactive
- MEC [24]: 0.15 µg/mL

SMILES: O=C(O)C[C@@H]1CC[C@H](NC(=O)Cc2cccnc2)B(O)O1
- Activity [23]: inactive
- MEC [24]: 0.15 µg/mL

SMILES: O=C(O)C[C@@H]1CC[C@H](NC(=O)Cc2ccncc2)B(O)O1
- Activity [23]: inactive
- MEC [24]: 0.15 µg/mL

SMILES: O=C(O)C[C@@H]1CC[C@H](NC(=O)c2ccccc2)B(O)O1
- Activity [23]: inactive
- MEC [24]: 0.3 µg/mL

SMILES: CO/N=C(\C(=O)N[C@H]1CC[C@@H](CC(=O)O)OB1O)c1csc(N)n1 (stereo in doubt)
- Activity [23]: inactive
- MEC [24]: 1.25 µg/mL

SMILES: C[C@@H](O)[C@H]1C(=O)N2C(C(=O)[O-])=C(SC3Cn4cnc[n+]4C3)[C@H](C)[C@H]12 (stereo partly drawn) [BIAPENEM]
- deltalog10CFU [25]: 0.88
- MIC [1]: 32 mg/L (≈ 91.3 µM)
- MIC [2]: 4 mg/L (≈ 11.4 µM)
- MIC [3]: 8 mg/L (≈ 22.8 µM)
- MIC [4]: 16 mg/L (≈ 45.7 µM)
- MIC [5]: 8 mg/L (≈ 22.8 µM)
- MIC [6]: 16 mg/L (≈ 45.7 µM)
- MIC [7]: 4 mg/L (≈ 11.4 µM)
- MIC [8]: 8 mg/L (≈ 22.8 µM)
- MIC [9]: 64 mg/L (≈ 183 µM)
- MIC [10]: 8 mg/L (≈ 22.8 µM)
- MIC [11]: 8 mg/L (≈ 22.8 µM)

SMILES: O=C(O)[C@H]1/C(=C/CO)O[C@@H]2CC(=O)N21 [CLAVULANIC ACID]
- Ki [26]: 1110 µM
- Ki [27]: 845 µM
- Ki [28]: 41.2 µM
- Ki [29]: 0.02 µM
- Ki [30]: ≤ 0.039 µM
- Ki [31]: 0.027 µM

SMILES: C[C@@H](O)[C@H]1C(=O)N2C(C(=O)O)=C(SCCNC=N)C[C@H]12 [IMIPENEM ANHYDROUS]
- MIC [1]: 32 mg/L (≈ 107 µM)
- MIC [2]: 8 mg/L (≈ 26.7 µM)
- MIC [3]: 4 mg/L (≈ 13.4 µM)
- MIC [4]: 16 mg/L (≈ 53.4 µM)
- MIC [5]: 8 mg/L (≈ 26.7 µM)
- MIC [6]: 16 mg/L (≈ 53.4 µM)
- MIC [7]: 4 mg/L (≈ 13.4 µM)
- MIC [8]: 4 mg/L (≈ 13.4 µM)
- MIC [9]: 64 mg/L (≈ 214 µM)
- MIC [10]: 8 mg/L (≈ 26.7 µM)
- MIC [11]: 8 mg/L (≈ 26.7 µM)

SMILES: C[C@@H](O)[C@H]1C(=O)N2C(C(=O)O)=C(S[C@@H]3CN[C@H](C(=O)N(C)C)C3)[C@H](C)[C@H]12 [MEROPENEM]
- MIC [1]: 8 mg/L (≈ 20.9 µM)
- deltalog10CFU [32]: 1.41
- MIC [2]: 4 mg/L (≈ 10.4 µM)
- MIC [3]: 4 mg/L (≈ 10.4 µM)
- MIC [4]: 64 mg/L (≈ 167 µM)
- MIC [5]: 8 mg/L (≈ 20.9 µM)
- MIC [7]: 4 mg/L (≈ 10.4 µM)
- MIC [8]: 4 mg/L (≈ 10.4 µM)
- MIC [9]: > 64 mg/L
- MIC [10]: 4 mg/L (≈ 10.4 µM)
- MIC [11]: 8 mg/L (≈ 20.9 µM)

SMILES: C[C@]1(Cn2ccnn2)[C@H](C(=O)O)N2C(=O)C[C@H]2S1(=O)=O [TAZOBACTAM]
- Ki [26]: 1.1 µM
- Ki [27]: 0.71 µM
- Ki [28]: 1.6 µM
- Ki [29]: 0.005 µM
- Ki [30]: 0.0004 µM
- Ki [31]: 0.001 µM
